Published values collected from several papers.
Lines come from different studies, so protocols differ.
Organism: Staphylococcus aureus
Read-out: microbial growth

O=C(CCCCc1ccccc1)CP(=O)(O)O
MIC (ATCC33591 MRSA; drug-resistant strain): > 200 µg/mL

CCOC(=O)c1cc(-c2cccc(NC(=O)Nc3ccc(Cl)c(Cl)c3)c2)on1
MIC (broth dilution; ATCC29213): > 64 µg/mL

COc1ccc(-c2nc3ccccc3n2Cc2ccccc2)cc1OC
MIC (broth dilution; ATCC43300 MRSA; drug-resistant strain): 8 µg/mL

CN[C@H](CC(C)C)C(=O)N[C@H]1C(=O)N[C@@H](CC(N)=O)C(=O)N[C@H]2C(=O)N[C@H]3C(=O)N[C@H](C(=O)N[C@H](C(=O)O)c4cc(O)cc(O)c4-c4cc3ccc4O)[C@H](O)c3ccc(c(Cl)c3)Oc3cc2cc(c3O[C@@H]2O[C@H](CO)[C@@H](O)[C@H](O)[C@H]2O[C@H]2C[C@](C)(N)[C@H](O)[C@H](C)O2)Oc2ccc(cc2Cl)[C@H]1O
MIC (broth dilution; ATCC25923): 1 µg/mL

Cc1ccc2nc(-c3ccc(F)cc3)n(Cc3ccccc3)c2c1
MIC (broth dilution; ATCC43300 MRSA; drug-resistant strain): 64 µg/mL

CC1C(=NOCc2cc(-c3ccc(Cl)cc3)no2)CC(c2ccccc2)OC1c1ccccc1 (centres unmarked)
MIC (broth dilution; MTCC96; 24 h): 25 µg/mL

Cc1onc(-c2ccccc2)c1C(=O)N[C@@H]1C(=O)N2[C@@H]1SC(C)(C)[C@@H]2C(=O)O
MIC (broth dilution; MRSA): 32 µg/mL

CCCCCC/C=C\CCCCCCCCCc1cc(O)cc(O)c1
MIC (broth dilution; USA300; drug-resistant strain): > 64 µg/mL

Cc1ccc2nc(-c3ccc([N+](=O)[O-])cc3)n(Cc3ccccc3Cl)c2c1
MIC (broth dilution; ATCC43300 MRSA; drug-resistant strain): 64 µg/mL

CC1(C)CC[C@]2(C(=O)O)CC[C@]3(C)C(=CC[C@@H]4[C@@]5(C)CC[C@H](O)C(C)(C)[C@@H]5CC[C@]43C)[C@@H]2C1
MIC (83254): 64 µg/mL

CNC(C)[C@@H]1CC[C@@H](N)[C@@H](O[C@H]2[C@H](O)[C@@H](O[C@H]3OC[C@](C)(O)[C@H](NC)[C@H]3O)[C@H](N)C[C@@H]2N)O1 (some centres unmarked)
MIC (NCTC8325): 0.5 to 1 µM

CC(c1ccc(Cl)c(Cl)c1)n1cnc2cc3c(cc21)CCC3 (centres unmarked)
MIC: 3.1 to 6.3 µg/mL

COc1ccc(-c2nc3ccccc3[nH]2)cc1O
MIC (broth dilution; ATCC43300 MRSA; drug-resistant strain): 256 µg/mL

CN[C@@H]1[C@H](O)[C@H](NC)[C@H]2O[C@@]3(O)C(=O)C[C@@H](C)O[C@H]3O[C@@H]2[C@H]1O
MIC (broth dilution; 8325): 25 µg/mL

Cc1cccc2nc(-c3ccc([N+](=O)[O-])o3)[nH]c12
MIC (broth dilution; ATCC700699 MRSA; drug-resistant strain): 2 µg/mL

COC(=O)c1cc(-c2cccc(NC(=S)Nc3ccc(C)cc3)c2)on1
MIC (broth dilution; ATCC29213): > 64 µg/mL

CCCCCCCCCCCC(=O)CP(=O)(O)O
MIC (ATCC33591 MRSA; drug-resistant strain): 100 µg/mL

CCC(CC)c1cc(CCN2CCCN(Cc3ccc(C(F)(F)F)cc3)CC2)nc(-c2ccncc2)n1
MIC (ATCCBAA41; drug-resistant strain, clinical isolate): 6 µg/mL

CSc1ccc(-c2nc3ccccc3[nH]2)cc1
MIC (broth dilution; ATCC43300 MRSA; drug-resistant strain): 32 µg/mL

CCOC(=O)c1nnn(-c2cccc(NC(=O)Nc3ccc(Cl)c(Cl)c3)c2)c1C
MIC (broth dilution; ATCC29213): > 64 µg/mL
